From ChEMBL document CHEMBL1125266, “Tyrphostins. 2. Heterocyclic and alpha-substituted benzylidenemalononitrile tyrphostins as potent inhibitors of EGF receptor and ErbB2/neu tyrosine kinases” (J Med Chem, 1991)

Columns and labels:
[1] = target: T1, Epidermal growth factor receptor (Homo sapiens, UniProt P00533); experiment: Inhibition of polyGAT phosphorylation
[2] = target: T1, Epidermal growth factor receptor; experiment: In vitro inhibition of HER1 autophosphorylation.
[3] = target: Receptor tyrosine-protein kinase erbB-2 (Homo sapiens, UniProt P04626); experiment: In vitro inhibition of ERBB2 receptor kinase autophosphorylation.
[4] = system: NIH3T3; experiment: (§1) Inhibition of HER14 serum dependent cell proliferation without EGF; format: functional, Mus musculus
How it was run: (§2)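 Serum-starved HER14 cells (NIH3T3 stably overexpressing EGF receptor) were given inhibitor at least 6-8 h before serum stimulation, with no EGF added. Inhibitor-containing medium was replaced every 24 h. Three parallel wells were used per concentration, and the IC50 for inhibition of serum-supported growth was determined.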

[5] = system: NIH3T3; experiment: as §1; conditions: Mus musculus
[6] = system: NIH3T3; experiment: Inhibition of HER14 (human EGFR overexpressing NIH3T3) cell growth in the absence of EGF.; format: functional, Mus musculus; how it was run: as §2
[7] = target: T1, Epidermal growth factor receptor; experiment: Inhibition of epidermal growth factor receptor autophosphorylation
[8] = system: NIH3T3; experiment: as §1; format: functional, cell-based; conditions: Mus musculus; how it was run: as §2

Sequence of Receptor tyrosine-protein kinase erbB-2 (P04626 whole entry): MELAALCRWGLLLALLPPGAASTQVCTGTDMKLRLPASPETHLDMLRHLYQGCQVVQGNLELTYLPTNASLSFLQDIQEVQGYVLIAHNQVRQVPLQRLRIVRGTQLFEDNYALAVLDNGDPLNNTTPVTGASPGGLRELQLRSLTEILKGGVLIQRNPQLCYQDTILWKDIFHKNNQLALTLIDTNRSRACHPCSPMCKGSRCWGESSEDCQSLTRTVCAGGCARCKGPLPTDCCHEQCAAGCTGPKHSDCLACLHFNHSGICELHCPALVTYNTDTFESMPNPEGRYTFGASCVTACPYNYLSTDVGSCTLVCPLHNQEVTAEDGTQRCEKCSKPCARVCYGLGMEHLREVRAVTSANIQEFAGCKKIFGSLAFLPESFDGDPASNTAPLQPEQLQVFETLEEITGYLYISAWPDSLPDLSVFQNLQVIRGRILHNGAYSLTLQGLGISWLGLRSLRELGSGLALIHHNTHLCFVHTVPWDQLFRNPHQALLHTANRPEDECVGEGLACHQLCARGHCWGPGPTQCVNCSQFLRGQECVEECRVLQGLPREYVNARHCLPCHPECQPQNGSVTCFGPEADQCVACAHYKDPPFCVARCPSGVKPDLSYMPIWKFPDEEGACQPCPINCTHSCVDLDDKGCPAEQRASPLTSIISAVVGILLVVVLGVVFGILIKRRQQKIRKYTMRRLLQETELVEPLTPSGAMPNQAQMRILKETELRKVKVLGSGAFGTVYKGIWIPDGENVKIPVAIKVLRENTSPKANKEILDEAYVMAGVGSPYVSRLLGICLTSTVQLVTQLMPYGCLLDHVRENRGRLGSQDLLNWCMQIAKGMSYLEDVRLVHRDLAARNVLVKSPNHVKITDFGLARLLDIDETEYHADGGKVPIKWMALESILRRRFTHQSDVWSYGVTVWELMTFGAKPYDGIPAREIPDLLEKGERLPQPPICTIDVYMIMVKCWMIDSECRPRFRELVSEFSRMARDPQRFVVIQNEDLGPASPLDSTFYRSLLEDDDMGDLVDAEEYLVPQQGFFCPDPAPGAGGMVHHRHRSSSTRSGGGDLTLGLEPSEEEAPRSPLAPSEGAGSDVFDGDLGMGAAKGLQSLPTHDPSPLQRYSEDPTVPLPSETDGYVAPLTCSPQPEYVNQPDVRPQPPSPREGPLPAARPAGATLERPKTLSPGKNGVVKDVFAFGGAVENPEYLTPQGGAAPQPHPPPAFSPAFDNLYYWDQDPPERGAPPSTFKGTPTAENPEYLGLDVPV
T1 sequence (P00533 whole entry): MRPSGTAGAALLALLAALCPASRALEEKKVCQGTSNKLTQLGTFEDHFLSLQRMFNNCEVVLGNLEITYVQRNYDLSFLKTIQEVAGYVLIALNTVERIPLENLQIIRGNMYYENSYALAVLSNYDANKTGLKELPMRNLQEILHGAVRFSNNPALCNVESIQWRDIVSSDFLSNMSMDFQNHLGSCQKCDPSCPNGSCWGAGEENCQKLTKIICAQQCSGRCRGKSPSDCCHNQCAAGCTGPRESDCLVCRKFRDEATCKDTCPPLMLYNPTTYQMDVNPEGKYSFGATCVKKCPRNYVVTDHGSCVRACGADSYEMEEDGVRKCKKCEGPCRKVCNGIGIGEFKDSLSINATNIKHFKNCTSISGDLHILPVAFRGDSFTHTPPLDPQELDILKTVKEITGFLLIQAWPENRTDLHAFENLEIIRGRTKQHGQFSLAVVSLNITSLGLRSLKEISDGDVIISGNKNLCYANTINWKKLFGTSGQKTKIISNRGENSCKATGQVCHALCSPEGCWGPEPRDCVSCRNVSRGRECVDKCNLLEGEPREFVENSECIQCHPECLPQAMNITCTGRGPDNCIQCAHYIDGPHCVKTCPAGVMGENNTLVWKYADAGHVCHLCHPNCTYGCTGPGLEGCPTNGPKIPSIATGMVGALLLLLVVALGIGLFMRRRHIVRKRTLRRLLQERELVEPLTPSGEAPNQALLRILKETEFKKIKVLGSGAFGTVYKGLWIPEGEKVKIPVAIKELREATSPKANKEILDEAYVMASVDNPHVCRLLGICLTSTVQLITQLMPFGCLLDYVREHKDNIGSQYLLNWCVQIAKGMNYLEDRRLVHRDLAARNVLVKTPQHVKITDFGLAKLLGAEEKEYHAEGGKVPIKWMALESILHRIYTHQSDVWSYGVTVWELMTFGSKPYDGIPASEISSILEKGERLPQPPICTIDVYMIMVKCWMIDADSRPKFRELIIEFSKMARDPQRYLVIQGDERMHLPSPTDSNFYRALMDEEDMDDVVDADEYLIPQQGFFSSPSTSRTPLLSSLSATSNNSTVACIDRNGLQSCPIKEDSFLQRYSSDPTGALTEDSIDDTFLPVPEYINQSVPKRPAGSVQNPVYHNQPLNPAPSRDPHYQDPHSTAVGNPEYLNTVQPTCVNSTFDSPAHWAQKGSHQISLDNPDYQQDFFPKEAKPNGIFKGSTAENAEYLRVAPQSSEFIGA

SMILES | IC50 [1] [µM] | IC50 [2] [µM] | IC50 [3] [µM] | other results
N#CC(C#N)=C1C(=O)Nc2ccc([N+](=O)[O-])cc21 | 40 | – | – | –
N#C/C(=C\c1ccc(O)c(O)c1)C(=O)N1CCCCC1 | > 1000 | – | – | –
N#C/C(=C\c1ccc(O)c(O)c1)C(=O)N1CCN(c2ccccc2)CC1 | 4.3 | 55 | 49 | –
N#CC(C#N)=Cc1ccc2c(c1)CCN2Cc1ccccc1 | > 2500 | – | – | –
N#CC(C#N)=C1CCCc2c(O)cccc21 | 1200 | – | – | –
N#CC(C#N)=C1CCc2cc(O)c(O)cc21 | 0.5 | – | – | Inhibition [4]: >150%
N#C/C(=C\c1ccc(O)c(O)c1)C(=O)NCCc1ccccc1 | 0.93 | < 0.625 | 23 | –
N#CC(C#N)=Cc1ccc2[nH]ccc2c1 | – | – | – | IC50 [5]: 12 µM
C[S+]([O-])c1ccc(C=C(C#N)C#N)cc1 (centres undefined) | 1800 | – | – | –
N#C/C(=C\c1ccc(O)c(O)c1)C(N)=O | – | 4.5 | 6.4 | IC50 [6]: 60 µM
N#CC(C#N)=Cc1ccco1 | > 1250 | – | – | –
N#C/C(=C\c1ccc(O)c(O)c1)C(=O)NC1CCCCC1 | 1.6 | 5.9 | 17 | IC50 [6]: 50 µM
N#C/C(=C\c1ccc(O)c(O)c1)C(=O)NCCCCc1ccccc1 | 1.1 | 5 | > 500 | IC50 [6]: 10 µM
N#C/C(=C\c1ccc(O)c(O)c1)C(=O)NCCCc1ccccc1 | 0.7 | 0.7 | 35 | IC50 [6]: 25 µM
Cc1ccc(C(=O)/C(C#N)=C/c2ccc(O)c(O)c2)cc1 | 0.88 | 15 | 10 | IC50 [6]: 100 µM
N#C/C(=C\c1ccc(O)c(O)c1)C(=O)c1ccc(F)cc1 | 0.56 | – | 13.6 | IC50 [7]: 5.1 µM; IC50 [4]: 80 µM
Cc1cccc(C)c1NC(=O)/C(C#N)=C/c1ccc(O)c(O)c1 | 5.1 | 10.3 | 34 | IC50 [6]: > 20 µM
N#CC(C#N)=C1C(=O)Nc2ccc(O)cc21 | 12.5 | – | – | –
Cc1cc(C)c(C(=O)/C(C#N)=C/c2ccc(O)c(O)c2)c(C)c1 | 10.7 | 24 | 50 | –
N#C/C(=C\c1ccc(O)c(O)c1)C(=O)c1cccs1 | 3.1 | 31 | 35 | –
N#C/C(=C\c1ccc(O)c(O)c1)C(=O)c1ccccc1 | 1.3 | 14 | 18 | IC50 [6]: 120 µM
CN1C(=O)C(=C(C#N)C#N)c2cc(O)ccc21 | 26 | – | – | –

SMILES | IC50 [1] [µM] | IC50 [2] [µM] | IC50 [3] [µM] | other results
N#C/C(=C\c1ccc(O)c(O)c1)C(=O)Nc1ccccc1Cl | 1.1 | 2.1 | 57 | IC50 [6]: 12 µM
N#CC(C#N)=Cc1cccnc1 | 225 | – | – | –
CCOC(=O)C(Cc1ccccc1)NC(=O)/C(C#N)=C/c1ccc(O)c(O)c1 (centres undefined) | 1.53 | 49 | > 333 | –
N#C/C(=C\c1ccc(O)c(O)c1)C(=O)c1ccc(O)c(O)c1 | 0.37 | 5 | 18 | IC50 [4]: > 50 µM
COc1ccc(CCNC(=O)/C(C#N)=C/c2ccc(O)c(O)c2)cc1OC | 1.7 | – | – | –
N#C/C(=C\c1ccc(O)c(O)c1)C(=O)N1CCc2ccccc21 | 2.1 | 12 | 4.9 | IC50 [6]: 100 µM
N#C/C(=C\c1ccc(O)c(O)c1)C(=O)NCc1ccccc1 | – | – | 13.5 | IC50 [6]: 25 µM
N#CC(C#N)=Cc1ccc(S(=O)(=O)O)o1 | > 250 | – | – | –
N#C/C(=C\c1ccc(O)c(O)c1)C(=O)Nc1ccccc1 | – | – | 42 | IC50 [6]: > 50 µM
N#C/C(=C\c1ccc(O)c(O)c1)C(=O)c1ccc([N+](=O)[O-])cc1 | 2.3 | 11 | 3 | IC50 [6]: <<20 uM
COc1cc2c(cc1O)NC(=O)C2=C(C#N)C#N | 60 | – | – | –
COc1ccc(C=C(C#N)C#N)cc1F | 800 | – | – | –
COc1ccc(NC(=O)/C(C#N)=C/c2ccc(O)c(O)c2)c(OC)c1 | – | – | > 166 | –
N#CC(C#N)=C1CCc2c1ccc(O)c2O | 7 | – | – | –
N#CC(C#N)=C1C(=O)Nc2cc(O)c(O)cc21 | 2.5 | – | – | –
CSc1ccc(C=C(C#N)C#N)cc1 | > 625 | – | – | –
CC(=O)Nc1ccc(C=C(C#N)C#N)cc1 | > 325 | – | – | –
N#CC(C#N)=Cc1ccc(C#N)cc1 | 1400 | – | – | –
N#C/C(=C\c1ccc(O)c(O)c1)C(=O)c1ccccc1Cl | 1.54 | 6.6 | 12 | –
N#CC(C#N)=C(N)/C(C#N)=C/c1ccc2[nH]ccc2c1 | 820 | – | – | IC50 [4]: >>100 uM; IC50 [8]: 7 µM
CC(NC(=O)/C(C#N)=C/c1ccc(O)c(O)c1)c1ccccc1 (stereo in doubt; 44) | 0.4 | 2.5 | 37 | IC50 [6]: 10 µM
CC(NC(=O)/C(C#N)=C/c1ccc(O)c(O)c1)c1ccccc1 (stereo in doubt; 50) | 0.86 | – | – | –
